Results: ChEMBL document CHEMBL1123812, “Pyrroloisoquinoline antidepressants. 2. In-depth exploration of structure-activity relationships” (J Med Chem, 1987)
Each block holds one compound with its values, some of them ahead of it.

Legend:
Mus musculus [1] = organism: Mus musculus; test: Antagonism of tetrabenazine (TBZ)-induced depression in mice measured for ptosis; format: functional
How it was run: (§1)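 Nonfasted male Swiss Webster mice, 18–24 g, ten per dose level and in saline controls. Test compound given ip 30 min before tetrabenazine 32 mg/kg ip; dose expressed as free base. Motor activity and ptosis scored. Control response ≤90% corrected by Abbott's formula.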

Mus musculus [2] = organism: Mus musculus; test: Antagonism of tetrabenazine (TBZ)-induced depression measured in mice by motor activity; format: functional; how it was run: as §1
[3] = biological target: Sodium-dependent dopamine transporter (Rattus norvegicus) (UniProt P23977); test: Ability to inhibit the uptake of [3H]dopamine (DA) 0.1 uM concentration at rat brain synaptosomes; format: functional, subcellular
How it was run: (§2)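 Male Wistar rat brain synaptosomes (P2 fraction): hypothalamus for NE, striatum for DA, cerebral cortex for 5-HT. Buffer is Tris- or HEPES-buffered salt medium with glucose, ascorbate and nialamide, pH 7.4 at 37 °C. Preincubated 10 min at 37 °C with compound. Uptake started with [3H]NE 100–300 nM, [3H]DA 50–300 nM or [3H]5-HT 100–200 nM, incubated 3 min (DA) or 6–10 min (NE, 5-HT). Blanks held on ice. Filtered, counted by scintillation.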

[4] = biological target: Norepinephrine transporter (Rattus norvegicus) (UniProt Q9WTR4); test: Ability to inhibit the uptake of [3H]norepinephrine (NE) 0.1 uM concentration at rat brain synaptosomes; format: functional, subcellular; how it was run: as §2
[5] = biological target: Sodium-dependent serotonin transporter (Rattus norvegicus) (UniProt P31652); test: Ability to inhibit the uptake of [3H]- serotonin(5-HT) 0.1 uM concentration at rat brain synaptosomes; format: functional, subcellular; how it was run: as §2
[6] = biological target: Sodium-dependent dopamine transporter (Rattus norvegicus, UniProt P23977); test: Inhibition of the uptake of tritiated dopamine (DA) in rat synaptosomes; format: subcellular, Brain
[7] = biological target: T1, Adrenergic receptor alpha-1 (Rattus norvegicus, UniProt P15823+P23944+P43140); test: Binding affinity towards alpha-1 adrenergic receptor; format: protein assay
T1 sequence (P15823 whole entry): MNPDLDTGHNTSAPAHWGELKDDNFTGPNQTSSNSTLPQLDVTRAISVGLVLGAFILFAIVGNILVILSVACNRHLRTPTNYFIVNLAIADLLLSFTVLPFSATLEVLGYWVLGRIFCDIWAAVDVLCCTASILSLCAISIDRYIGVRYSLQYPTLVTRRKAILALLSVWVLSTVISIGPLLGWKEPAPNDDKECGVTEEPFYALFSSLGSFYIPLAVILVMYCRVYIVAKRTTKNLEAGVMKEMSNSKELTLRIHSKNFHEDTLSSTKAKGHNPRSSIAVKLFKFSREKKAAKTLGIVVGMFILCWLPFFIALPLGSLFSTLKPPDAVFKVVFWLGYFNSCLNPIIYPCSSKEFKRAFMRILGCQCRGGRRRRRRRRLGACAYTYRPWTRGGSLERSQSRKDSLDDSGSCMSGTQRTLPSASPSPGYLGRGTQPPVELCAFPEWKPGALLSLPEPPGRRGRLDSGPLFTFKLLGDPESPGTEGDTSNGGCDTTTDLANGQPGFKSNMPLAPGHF
T1 sequence (P23944 whole entry): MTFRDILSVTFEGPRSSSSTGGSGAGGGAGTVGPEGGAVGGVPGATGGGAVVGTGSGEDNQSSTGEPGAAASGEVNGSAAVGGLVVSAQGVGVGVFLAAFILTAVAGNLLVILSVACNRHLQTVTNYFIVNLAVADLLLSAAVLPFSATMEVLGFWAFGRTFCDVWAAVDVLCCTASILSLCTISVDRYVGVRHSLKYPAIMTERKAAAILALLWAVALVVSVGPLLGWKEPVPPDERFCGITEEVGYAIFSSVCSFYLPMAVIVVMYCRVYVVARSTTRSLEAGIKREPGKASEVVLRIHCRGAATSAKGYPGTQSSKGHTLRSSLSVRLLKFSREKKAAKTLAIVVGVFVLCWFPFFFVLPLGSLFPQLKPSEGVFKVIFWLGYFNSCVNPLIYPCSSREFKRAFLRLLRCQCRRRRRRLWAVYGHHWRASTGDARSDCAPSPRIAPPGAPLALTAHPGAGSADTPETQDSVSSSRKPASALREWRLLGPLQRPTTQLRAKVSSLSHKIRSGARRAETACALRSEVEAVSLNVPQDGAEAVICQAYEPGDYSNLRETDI
T1 sequence (P43140 whole entry): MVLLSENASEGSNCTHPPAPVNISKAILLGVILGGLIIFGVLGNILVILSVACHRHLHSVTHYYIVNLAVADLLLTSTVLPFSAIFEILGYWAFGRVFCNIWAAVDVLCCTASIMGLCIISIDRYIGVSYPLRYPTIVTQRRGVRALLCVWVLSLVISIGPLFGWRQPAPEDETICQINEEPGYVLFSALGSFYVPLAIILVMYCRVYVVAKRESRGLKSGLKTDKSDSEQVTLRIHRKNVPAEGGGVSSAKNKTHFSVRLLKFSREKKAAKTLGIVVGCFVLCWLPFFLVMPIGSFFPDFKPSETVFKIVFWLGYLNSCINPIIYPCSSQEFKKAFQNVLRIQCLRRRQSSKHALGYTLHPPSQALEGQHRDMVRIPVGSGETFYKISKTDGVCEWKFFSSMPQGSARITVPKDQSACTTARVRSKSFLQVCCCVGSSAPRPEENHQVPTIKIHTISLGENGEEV

[8] = biological target: Sodium-dependent dopamine transporter (Rattus norvegicus) (UniProt P23977); test: Inhibition of tritiated dopamine (DA) uptake at 0.1 uM concentration; format: functional; how it was run: as §2
Mus musculus [9] = organism: Mus musculus; test: Gross behavioral effects ascertained in mice; S indicates significant stimulant properties.; format: functional, organism-based
How it was run: (§3)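 Male Swiss Webster mice, 18–24 g, three per dose, given ip doses of 1, 3, 10, 30, 100 and 300 mg/kg. Observed for gross behavior and held for 4 days. Scored as weak (W), stimulant (S), depressant (D) or convulsant (C).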

[10] = biological target: Norepinephrine transporter (Rattus norvegicus, UniProt Q9WTR4); test: Inhibition of uptake of tritiated norepinephrine (NE) in rat synaptosomes; format: subcellular, Brain
Rattus norvegicus = organism: Rattus norvegicus; test: Ability to inhibit the uptake of tritiated norepinephrine (NE) at 0.1 uM concentration; format: functional; how it was run: as §2
[11] = biological target: Sodium-dependent serotonin transporter (Rattus norvegicus) (UniProt P31652); test: Inhibition of tritiated serotonin(5-HT) uptake at 0.1 uM concentration; format: functional; how it was run: as §2
Mus musculus [12] = organism: Mus musculus; test: Gross behavioral effects ascertained in mice; W indicates weak stimulant or depressant activity of little significance.; format: functional, organism-based; how it was run: as §3

Sodium-dependent dopamine transporter (Rattus norvegicus), sequence (P23977 whole entry): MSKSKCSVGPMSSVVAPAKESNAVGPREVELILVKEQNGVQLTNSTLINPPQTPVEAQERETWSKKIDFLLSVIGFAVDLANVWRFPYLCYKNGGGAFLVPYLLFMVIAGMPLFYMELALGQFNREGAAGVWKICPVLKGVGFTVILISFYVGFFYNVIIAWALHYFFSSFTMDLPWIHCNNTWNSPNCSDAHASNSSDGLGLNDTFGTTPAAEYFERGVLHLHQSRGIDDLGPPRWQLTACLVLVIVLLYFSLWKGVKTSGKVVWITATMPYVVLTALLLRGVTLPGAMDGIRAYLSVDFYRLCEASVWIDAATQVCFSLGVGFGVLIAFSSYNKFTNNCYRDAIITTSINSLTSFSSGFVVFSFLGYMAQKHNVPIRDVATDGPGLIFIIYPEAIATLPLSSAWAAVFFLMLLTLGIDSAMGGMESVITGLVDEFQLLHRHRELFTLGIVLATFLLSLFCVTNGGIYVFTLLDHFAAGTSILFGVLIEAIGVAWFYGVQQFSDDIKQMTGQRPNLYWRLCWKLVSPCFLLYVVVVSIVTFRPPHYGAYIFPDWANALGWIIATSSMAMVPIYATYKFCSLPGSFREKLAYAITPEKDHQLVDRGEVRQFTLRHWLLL
Sodium-dependent dopamine transporter, sequence (P23977 whole entry): as above
Norepinephrine transporter (Rattus norvegicus), sequence (Q9WTR4 as listed by the source): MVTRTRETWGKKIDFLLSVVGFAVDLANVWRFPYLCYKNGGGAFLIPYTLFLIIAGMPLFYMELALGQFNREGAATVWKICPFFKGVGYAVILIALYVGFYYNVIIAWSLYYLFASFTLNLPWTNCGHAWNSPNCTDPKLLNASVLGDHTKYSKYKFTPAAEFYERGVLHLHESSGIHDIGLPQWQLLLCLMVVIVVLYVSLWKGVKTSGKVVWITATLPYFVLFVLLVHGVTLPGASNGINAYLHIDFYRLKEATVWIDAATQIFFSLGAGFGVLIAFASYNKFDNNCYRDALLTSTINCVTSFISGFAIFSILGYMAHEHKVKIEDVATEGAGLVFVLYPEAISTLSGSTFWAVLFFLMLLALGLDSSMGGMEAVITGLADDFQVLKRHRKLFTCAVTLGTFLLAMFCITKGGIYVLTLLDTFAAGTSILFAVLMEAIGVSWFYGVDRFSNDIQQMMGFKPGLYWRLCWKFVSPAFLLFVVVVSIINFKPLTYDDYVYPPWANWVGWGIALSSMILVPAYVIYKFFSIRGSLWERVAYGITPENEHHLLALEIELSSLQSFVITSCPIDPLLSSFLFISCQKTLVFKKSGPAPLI
Norepinephrine transporter, sequence (Q9WTR4 whole entry): as the sequence (Q9WTR4 as listed by the source) above
Sodium-dependent serotonin transporter (Rattus norvegicus), sequence (P31652 whole entry): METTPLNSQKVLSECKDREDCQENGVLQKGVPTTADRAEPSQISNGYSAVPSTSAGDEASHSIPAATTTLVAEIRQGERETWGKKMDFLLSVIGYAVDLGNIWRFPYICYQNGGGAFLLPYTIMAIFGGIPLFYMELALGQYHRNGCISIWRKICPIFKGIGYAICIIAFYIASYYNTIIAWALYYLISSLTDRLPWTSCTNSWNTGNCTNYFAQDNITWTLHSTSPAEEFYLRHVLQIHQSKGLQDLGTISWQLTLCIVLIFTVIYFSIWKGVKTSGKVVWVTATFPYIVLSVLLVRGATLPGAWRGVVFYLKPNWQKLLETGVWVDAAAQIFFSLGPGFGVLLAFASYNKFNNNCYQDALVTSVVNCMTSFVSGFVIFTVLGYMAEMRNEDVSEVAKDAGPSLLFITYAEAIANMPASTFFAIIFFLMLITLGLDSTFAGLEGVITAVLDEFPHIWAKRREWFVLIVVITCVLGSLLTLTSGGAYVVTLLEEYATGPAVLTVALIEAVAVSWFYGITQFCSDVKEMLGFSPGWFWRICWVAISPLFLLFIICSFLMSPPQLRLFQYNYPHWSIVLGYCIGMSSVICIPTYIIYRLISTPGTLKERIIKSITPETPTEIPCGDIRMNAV

Compound: Br.FC(F)(F)c1ccccc1[C@@H]1CN2CCC[C@@H]2c2ccccc21
ED50 (Mus musculus [1]; Mus musculus, read-out: ED50): > 3 mg/kg | ED50 (Mus musculus [2]; Mus musculus, read-out: ED50): > 3 mg/kg | inhibition [3]: 14% | inhibition [4]: 42% | inhibition [5]: 2%

Compound: Cc1ccccc1[C@@H]1CN2CCC[C@H]2c2ccccc21
inhibition [3]: -1% | inhibition [4]: 12% | inhibition [5]: -6%

Compound: c1ccc(C[C@@H]2CN3CCC[C@H]3c3ccccc32)cc1
inhibition [3]: 15% | inhibition [4]: 100% | inhibition [5]: -3%

Compound: c1ccc([C@@H]2CN3CCC[C@@H]3c3ccccc32)cc1 (stereo in doubt; (+)-7b)
ED50 (Mus musculus [1]): 0.05 mg/kg | ED50 (Mus musculus [2]): 0.59 mg/kg | Ki [6]: 4.4 nM | Ki [7]: 83 nM

Compound: Br.CCCCc1ccc([C@@H]2CN3CCC[C@H]3c3ccccc32)cc1
ED50 (Mus musculus [2]; Mus musculus, read-out: ED50): > 30 mg/kg | behavior (Mus musculus [12]): Weak | inhibition [3]: 5% | inhibition [4]: 13% | inhibition [5]: 3%

Compound: C#Cc1ccc([C@@H]2CN3CCC[C@@H]3c3ccccc32)cc1
ED50 (Mus musculus [1]; Mus musculus, read-out: ED50): ~0.5 mg/kg | ED50 (Mus musculus [2]; Mus musculus, read-out: ED50): ~0.5 mg/kg | behavior (Mus musculus [9]): Significant stimulant

Compound: Br.c1ccc([C@H]2CN3CCC[C@H]3c3ccsc32)cc1
ED50 (Mus musculus [1]; Mus musculus, read-out: ED50): 0.79 mg/kg | ED50 (Mus musculus [2]; Mus musculus, read-out: ED50): 5 mg/kg | behavior (Mus musculus [9]): Significant stimulant | Ki [6]: 5.2 nM | Ki [10]: 1.4 nM

Compound: Br.c1ccc([C@@H]2CN3CCCCC[C@H]3c3ccccc32)cc1
ED50 (Mus musculus [1]; Mus musculus, read-out: ED50): ~40 mg/kg | ED50 (Mus musculus [2]; Mus musculus, read-out: ED50): ~40 mg/kg | behavior (Mus musculus [12]): Weak | inhibition [4]: 13% | inhibition [5]: 6% | inhibition [8]: 19%

Further lines, with some results ahead:

inhibition [3]: 5% | inhibition [4]: 58% | inhibition [5]: 25%
Compound: FC(F)(F)c1cc([C@@H]2CN3CCC[C@@H]3c3ccccc32)cc(C(F)(F)F)c1

inhibition [4]: -1% | inhibition [5]: 15% | inhibition [8]: 7%
Compound: FC(F)(F)c1ccc([C@@H]2CN3CCC[C@H]3c3ccccc32)cc1

Ki [6]: 7.4 nM | Ki [10]: 1.25 nM
Compound: Br.C[C@]1(c2ccccc2)CN2CCC[C@H]2c2ccccc21
ED50 (Mus musculus [1]; Mus musculus, read-out: ED50): 0.44 mg/kg | ED50 (Mus musculus [2]; Mus musculus, read-out: ED50): 27.2 mg/kg | behavior (Mus musculus [9]): Significant stimulant

Ki [6]: 0.86 nM | Ki [10]: 0.2 nM
Compound: Br.Nc1ccc([C@@H]2CN3CCC[C@@H]3c3ccccc32)cc1
ED50 (Mus musculus [1]; Mus musculus, read-out: ED50): ~0.01 mg/kg | ED50 (Mus musculus [2]; Mus musculus, read-out: ED50): ~0.02 mg/kg | behavior (Mus musculus [9]): Significant stimulant

inhibition [11]: 4% | inhibition [8]: 0%
Compound: Br.Fc1c(F)c(F)c([C@@H]2CN3CCC[C@H]3c3ccccc32)c(F)c1F
Inhibition (Rattus norvegicus): 12%

inhibition [3]: 33% | inhibition [4]: 71% | inhibition [5]: 6%
Compound: N#Cc1ccccc1[C@@H]1CN2CCC[C@@H]2c2ccccc21
ED50 (Mus musculus [1]; Mus musculus, read-out: ED50): > 3 mg/kg | ED50 (Mus musculus [2]; Mus musculus, read-out: ED50): > 3 mg/kg

inhibition [11]: 2% | inhibition [8]: 14%
Compound: Br.Fc1c(F)c(F)c([C@@H]2CN3CCC[C@@H]3c3ccccc32)c(F)c1F
Inhibition (Rattus norvegicus): 42%

Ki [10]: 16.1 nM | inhibition [8]: 35%
Compound: Br.COc1cccc([C@@H]2CN3CCC[C@H]3c3ccccc32)c1
ED50 (Mus musculus [1]; Mus musculus, read-out: ED50): > 60 mg/kg | ED50 (Mus musculus [2]; Mus musculus, read-out: ED50): > 60 mg/kg | behavior (Mus musculus [12]): Weak
